Laboratory results from ChEMBL document CHEMBL1145082 (J Med Chem, 2003).
pEC50, pIC50: −log10 of the molar value.

Key:
[1] = target: Casein kinase II (Homo sapiens) (UniProt P67870+P68400+P19784); experiment: Inhibition of human Casein kinase II at 10 uM; format: protein-complex assay; parameters: scale not given: the % may be the effect or the level left
Summary of the method: (§1)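 Outsourced selectivity panel. Each kinase phosphorylated its own peptide or protein substrate in the presence of 10 µM compound and 10 µM ATP, within the linear time range. Activity given as mean percent of control incubations from duplicate determinations.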

[2] = target: CDK3/cyclin E (Homo sapiens) (UniProt P24864+O96020+Q00526); experiment: Inhibition of cyclin-dependent kinase 3-cyclin E at 10 uM; format: protein-complex assay; parameters: scale not given: the % may be the effect or the level left; summary of the method: as §1
Chain of CDK3/cyclin E (Homo sapiens) (O96020 whole entry, looked up): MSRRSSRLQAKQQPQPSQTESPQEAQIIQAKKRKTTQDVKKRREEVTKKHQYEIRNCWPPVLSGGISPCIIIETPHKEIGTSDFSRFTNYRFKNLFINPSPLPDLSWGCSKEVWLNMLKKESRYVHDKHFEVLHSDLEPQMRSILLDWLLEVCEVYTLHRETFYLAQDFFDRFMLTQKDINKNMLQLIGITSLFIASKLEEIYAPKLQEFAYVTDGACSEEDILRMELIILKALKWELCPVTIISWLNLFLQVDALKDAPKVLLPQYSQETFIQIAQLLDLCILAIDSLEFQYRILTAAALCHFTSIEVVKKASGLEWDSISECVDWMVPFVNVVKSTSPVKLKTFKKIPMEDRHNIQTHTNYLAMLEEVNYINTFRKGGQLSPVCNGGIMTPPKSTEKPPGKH
Chain of CDK3/cyclin E (Homo sapiens) (P24864 whole entry, looked up): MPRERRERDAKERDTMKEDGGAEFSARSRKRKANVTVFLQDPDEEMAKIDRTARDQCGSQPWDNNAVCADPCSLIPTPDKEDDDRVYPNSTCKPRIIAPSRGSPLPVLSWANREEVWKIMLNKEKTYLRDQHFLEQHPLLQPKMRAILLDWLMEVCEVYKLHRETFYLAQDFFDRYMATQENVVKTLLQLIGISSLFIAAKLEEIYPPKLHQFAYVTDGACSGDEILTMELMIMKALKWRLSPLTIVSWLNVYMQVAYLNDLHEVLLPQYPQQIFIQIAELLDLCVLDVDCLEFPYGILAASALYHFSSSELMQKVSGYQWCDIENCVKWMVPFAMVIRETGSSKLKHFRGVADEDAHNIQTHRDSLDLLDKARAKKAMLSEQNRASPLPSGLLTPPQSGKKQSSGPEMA
Chain of CDK3/cyclin E (Homo sapiens) (Q00526 whole entry, looked up): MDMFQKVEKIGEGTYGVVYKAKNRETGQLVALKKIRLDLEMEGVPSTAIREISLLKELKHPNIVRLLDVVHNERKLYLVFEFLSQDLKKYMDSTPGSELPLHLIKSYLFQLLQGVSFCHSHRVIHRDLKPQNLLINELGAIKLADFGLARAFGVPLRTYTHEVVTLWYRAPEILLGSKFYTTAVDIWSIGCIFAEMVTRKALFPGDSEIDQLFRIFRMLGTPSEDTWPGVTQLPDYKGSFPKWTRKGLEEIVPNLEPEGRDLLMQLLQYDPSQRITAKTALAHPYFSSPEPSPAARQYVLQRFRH

[3] = target: Fibroblast growth factor receptor 3 (Homo sapiens) (UniProt P22607); experiment: Inhibition of Fibroblast growth factor receptor 3 at 10 uM; parameters: scale not given: the % may be the effect or the level left; summary of the method: as §1
[4] = Increased glycogen synthase activity in HEK293 cells; format: functional, cell-based; details: Homo sapiens
Summary of the method: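 HEK293 cells starved of serum and glucose for 3 h, then exposed to compound or vehicle for 90 min at 37 °C. Cells lysed by three freeze–thaw cycles and lysates clarified. GS activity read as 14C-UDP-glucose incorporation into glycogen, with and without glucose 6-phosphate. EC50 from 6–10 concentrations; ≥3 experiments in duplicate; mean ± SEM.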

[5] = target: Insulin receptor (Homo sapiens) (UniProt P06213); experiment: Inhibition of Insulin receptor at 10 uM; parameters: scale not given: the % may be the effect or the level left; summary of the method: as §1
[6] = target: Mitogen-activated protein kinase 8 (Homo sapiens) (UniProt P45983); experiment: Inhibition of human JNK1-alpha-1 at 10 uM; parameters: scale not given: the % may be the effect or the level left; summary of the method: as §1
[7] = target: Dual specificity mitogen-activated protein kinase kinase 6 (Homo sapiens) (UniProt P52564); experiment: Inhibition of human Mitogen activated protein kinase kinase 6 at 10 uM; parameters: scale not given: the % may be the effect or the level left; summary of the method: as §1
Chain of Dual specificity mitogen-activated protein kinase kinase 6 (Homo sapiens) (P52564 whole entry): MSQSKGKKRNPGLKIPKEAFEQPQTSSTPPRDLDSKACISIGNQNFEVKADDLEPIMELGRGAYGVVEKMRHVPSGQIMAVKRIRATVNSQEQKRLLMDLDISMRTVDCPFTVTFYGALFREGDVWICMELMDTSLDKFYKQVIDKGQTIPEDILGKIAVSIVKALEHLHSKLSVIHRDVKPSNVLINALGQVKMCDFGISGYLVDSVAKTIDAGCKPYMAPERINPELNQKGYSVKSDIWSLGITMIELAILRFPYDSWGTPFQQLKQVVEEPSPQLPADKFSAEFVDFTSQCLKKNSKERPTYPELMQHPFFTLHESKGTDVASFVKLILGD

[8] = target: Platelet-derived growth factor receptor beta (Homo sapiens) (UniProt P09619); experiment: Inhibition of Platelet-derived growth factor receptor beta at 10 uM; parameters: scale not given: the % may be the effect or the level left; summary of the method: as §1
[9] = target: Serine/threonine-protein kinase N2 (Homo sapiens) (UniProt Q16513); experiment: Inhibition of human protein kinase C-related protein kinase 2 (PRK2) at 10 uM; parameters: scale not given: the % may be the effect or the level left
Chain of Serine/threonine-protein kinase N2 (Homo sapiens) (Q16513 whole entry, looked up): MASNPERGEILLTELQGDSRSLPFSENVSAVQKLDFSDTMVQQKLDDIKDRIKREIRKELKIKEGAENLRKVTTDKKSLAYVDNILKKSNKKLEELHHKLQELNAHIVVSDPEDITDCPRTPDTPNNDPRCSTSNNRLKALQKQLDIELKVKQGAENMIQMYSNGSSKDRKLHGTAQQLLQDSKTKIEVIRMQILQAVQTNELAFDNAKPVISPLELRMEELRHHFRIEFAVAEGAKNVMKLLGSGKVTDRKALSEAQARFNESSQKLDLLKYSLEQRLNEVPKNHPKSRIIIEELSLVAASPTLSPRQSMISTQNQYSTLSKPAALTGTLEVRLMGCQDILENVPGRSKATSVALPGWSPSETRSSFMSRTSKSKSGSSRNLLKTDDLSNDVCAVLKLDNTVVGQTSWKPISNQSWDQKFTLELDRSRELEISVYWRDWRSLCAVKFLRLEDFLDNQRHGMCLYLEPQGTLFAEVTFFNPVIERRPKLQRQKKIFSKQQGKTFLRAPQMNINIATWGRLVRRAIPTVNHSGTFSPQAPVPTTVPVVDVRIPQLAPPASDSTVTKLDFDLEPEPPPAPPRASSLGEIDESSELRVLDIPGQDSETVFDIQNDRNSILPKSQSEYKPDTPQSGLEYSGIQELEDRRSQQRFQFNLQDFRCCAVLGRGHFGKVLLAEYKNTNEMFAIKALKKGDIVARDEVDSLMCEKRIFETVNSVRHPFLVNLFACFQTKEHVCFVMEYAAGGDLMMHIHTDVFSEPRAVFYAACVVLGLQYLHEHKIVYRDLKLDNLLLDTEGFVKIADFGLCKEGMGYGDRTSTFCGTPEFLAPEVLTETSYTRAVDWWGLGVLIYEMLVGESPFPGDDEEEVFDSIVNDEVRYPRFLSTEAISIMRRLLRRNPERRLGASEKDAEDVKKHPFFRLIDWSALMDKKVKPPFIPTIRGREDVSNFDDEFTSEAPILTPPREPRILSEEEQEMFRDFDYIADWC
Summary of the method: (§2)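 Upstate kinase selectivity panel: each kinase phosphorylated its peptide or protein substrate with 10 µM compound present and 10 µM ATP. Reactions were linear with time. Activity is reported as the mean percentage of control incubations, from duplicate determinations.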

[10] = target: Protein kinase C gamma type (Homo sapiens, UniProt P05129); experiment: Inhibition of Protein kinase C gamma (PKC-gamma)
Summary of the method: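 Recombinant human PKCα, PKCγ or PKCβII (5–10 mU) phosphorylating histone H1 (0.1 mg/mL) with 33P-ATP, total ATP 10 µM. Buffer 50 mM Hepes pH 7.4 with Triton X-100, CaCl2, Mg acetate, phosphatidylserine and diacylglycerol. Run 40 min at room temperature, stopped with phosphoric acid, then P30 filter counting. IC50 from 6–10 concentrations; ≥3 experiments in duplicate; ± SEM.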

[11] = target: RAC-beta serine/threonine-protein kinase (Homo sapiens) (UniProt P31751); experiment: Inhibition of Protein kinase B beta at 10 uM; parameters: scale not given: the % may be the effect or the level left; summary of the method: as §1
Chain of RAC-beta serine/threonine-protein kinase (Homo sapiens) (P31751 whole entry): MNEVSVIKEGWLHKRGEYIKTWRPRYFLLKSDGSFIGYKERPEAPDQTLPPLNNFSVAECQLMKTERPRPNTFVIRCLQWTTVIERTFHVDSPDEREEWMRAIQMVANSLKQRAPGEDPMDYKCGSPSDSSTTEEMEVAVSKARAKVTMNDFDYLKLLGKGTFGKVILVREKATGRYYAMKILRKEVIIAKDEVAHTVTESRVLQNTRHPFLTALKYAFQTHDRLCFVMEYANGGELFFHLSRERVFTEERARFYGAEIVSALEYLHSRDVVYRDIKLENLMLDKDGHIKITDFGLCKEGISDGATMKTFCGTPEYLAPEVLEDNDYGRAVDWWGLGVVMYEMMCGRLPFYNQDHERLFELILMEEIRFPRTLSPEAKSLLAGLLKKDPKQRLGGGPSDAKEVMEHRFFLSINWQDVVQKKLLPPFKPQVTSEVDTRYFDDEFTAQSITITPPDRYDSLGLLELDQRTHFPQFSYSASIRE

[12] = target: Tyrosine-protein kinase Lyn (Homo sapiens) (UniProt P07948); experiment: Inhibition of Protein tyrosine kinase Lyn at 10 uM; parameters: scale not given: the % may be the effect or the level left; summary of the method: as §1
[13] = target: Serine/threonine-protein kinase Chk1 (Homo sapiens) (UniProt O14757); experiment: Inhibition of human Serine/threonine-protein kinase Chk1 at 10 uM; parameters: scale not given: the % may be the effect or the level left; summary of the method: as §2
Chain of Serine/threonine-protein kinase Chk1 (Homo sapiens) (O14757 whole entry): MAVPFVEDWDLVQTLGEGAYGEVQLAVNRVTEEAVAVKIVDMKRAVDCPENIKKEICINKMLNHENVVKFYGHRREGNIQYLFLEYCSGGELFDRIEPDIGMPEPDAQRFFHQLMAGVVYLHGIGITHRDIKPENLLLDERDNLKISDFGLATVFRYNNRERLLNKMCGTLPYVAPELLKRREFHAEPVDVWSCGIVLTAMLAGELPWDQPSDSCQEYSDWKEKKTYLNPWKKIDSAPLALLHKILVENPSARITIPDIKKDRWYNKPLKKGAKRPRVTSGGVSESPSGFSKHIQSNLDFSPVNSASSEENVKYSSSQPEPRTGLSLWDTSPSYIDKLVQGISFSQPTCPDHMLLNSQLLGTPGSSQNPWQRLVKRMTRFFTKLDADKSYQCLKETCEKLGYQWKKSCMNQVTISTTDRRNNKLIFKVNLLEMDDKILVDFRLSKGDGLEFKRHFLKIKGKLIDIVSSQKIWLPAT

[14] = target: Ribosomal protein S6 kinase alpha-3 (Homo sapiens) (UniProt P51812); experiment: (§3) Inhibition of Ribosomal S6 kinase 3 at 10 uM; summary of the method: as §1
Chain of Ribosomal protein S6 kinase alpha-3 (Homo sapiens) (P51812 whole entry): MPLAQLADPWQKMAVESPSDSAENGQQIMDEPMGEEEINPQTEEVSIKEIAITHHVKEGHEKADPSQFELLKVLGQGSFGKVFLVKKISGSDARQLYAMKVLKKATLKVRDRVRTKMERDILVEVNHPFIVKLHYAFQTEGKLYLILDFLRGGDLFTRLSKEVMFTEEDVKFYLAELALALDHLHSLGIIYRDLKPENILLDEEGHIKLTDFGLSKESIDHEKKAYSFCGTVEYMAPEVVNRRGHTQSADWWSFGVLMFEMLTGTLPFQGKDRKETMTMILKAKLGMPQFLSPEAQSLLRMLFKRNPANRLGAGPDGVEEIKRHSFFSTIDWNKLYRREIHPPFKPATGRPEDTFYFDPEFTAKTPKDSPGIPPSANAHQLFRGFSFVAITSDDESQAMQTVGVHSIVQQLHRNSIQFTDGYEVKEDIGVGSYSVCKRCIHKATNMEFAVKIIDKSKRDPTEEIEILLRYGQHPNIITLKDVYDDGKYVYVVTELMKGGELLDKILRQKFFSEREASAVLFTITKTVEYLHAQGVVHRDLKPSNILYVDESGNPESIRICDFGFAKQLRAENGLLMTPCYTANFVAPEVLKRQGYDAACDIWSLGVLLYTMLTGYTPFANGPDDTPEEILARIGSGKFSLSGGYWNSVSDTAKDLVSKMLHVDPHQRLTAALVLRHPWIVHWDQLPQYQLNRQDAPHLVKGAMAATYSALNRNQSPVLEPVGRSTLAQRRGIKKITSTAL

[15] = target: Insulin-like growth factor 1 receptor (Homo sapiens) (UniProt P08069); experiment: Inhibition of Type 1 insulin like growth factor receptor at 10 uM; parameters: scale not given: the % may be the effect or the level left; summary of the method: as §1
[16] = target: Tyrosine-protein kinase SYK (Homo sapiens) (UniProt P43405); experiment: Inhibition of Syk protein tyrosine kinase at 10 uM; parameters: scale not given: the % may be the effect or the level left; summary of the method: as §1
[17] = target: Mitogen-activated protein kinase 9 (Homo sapiens) (UniProt P45984); experiment: Inhibition of human c-Jun N-terminal kinase 2-alpha 2 at 10 uM; parameters: scale not given: the % may be the effect or the level left; summary of the method: as §2
[18] = target: Tyrosine-protein kinase Lck (Homo sapiens) (UniProt P06239); experiment: Inhibition of human p56 Lck tyrosine kinase at 10 uM; parameters: scale not given: the % may be the effect or the level left; summary of the method: as §2
[19] = target: Mitogen-activated protein kinase 1 (Homo sapiens) (UniProt P28482); experiment: Inhibition of human Mitogen-activated protein kinase 1 at 10 uM; parameters: scale not given: the % may be the effect or the level left; summary of the method: as §1
[20] = target: Serine/threonine-protein kinase N2 (Homo sapiens) (UniProt Q16513); experiment: Inhibition of human Protein kinase C related kinase 2 (PRK2) at 10 uM; parameters: scale not given: the % may be the effect or the level left; summary of the method: as §1
[21] = target: Ribosomal protein S6 kinase alpha-3 (Homo sapiens) (UniProt P51812); experiment: as §3; parameters: scale not given: the % may be the effect or the level left; summary of the method: as §1
[22] = target: Mitogen-activated protein kinase 8 (Homo sapiens) (UniProt P45983); experiment: Inhibition of human c-Jun N-terminal kinase 1-alpha 1 at 10 uM; parameters: scale not given: the % may be the effect or the level left; summary of the method: as §2

## O=C1NC(=O)C2=C1c1cn(c3ncccc13)CCOCCOCCOCCOCCn1cc2c2cccnc21
[1]
  Activity: 102%
[2]
  Activity: 97%
[3]
  Activity: 61%
[4]
  pEC50: 6.41
[5]
  Activity: 92%
[6]
  Activity: 98%
[7]
  Activity: 85%
[8]
  Activity: 86%
[9]
  Activity: 104%
[10]
  pIC50: < 5.00
[11]
  Activity: 97%
[12]
  Activity: 92%
[13]
  Activity: 102%
[14]
  Of control: 63%
[15]
  Activity: 97%
[16]
  Activity: 72%
[17]
  Activity: 97%
[18]
  Activity: 174%

## O=C1NC(=O)C2=C1c1cn(c3ncccc13)CCOCCOCCOCCn1cc2c2cccnc21
[1]
  Activity: 105%
[2]
  Activity: 72%
[3]
  Activity: 58%
[4]
  pEC50: 7.22
[7]
  Activity: 87%
[19]
  Activity: 106%
[8]
  Activity: 84%
[10]
  pIC50: < 5.00
[11]
  Activity: 93%
[12]
  Activity: 99%
[20]
  Activity: 92%
[13]
  Activity: 101%
[21]
  Activity: 21%
[15]
  Activity: 107%
[16]
  Activity: 67%
[17]
  Activity: 76%
[22]
  Activity: 78%
[18]
  Activity: 194%
